In publication PMC3174055 (Biochemical Journal, 2011):
Values joined by “and” are separate entries in the source; they are usually repeats but may differ in a detail not shown here. Equal entries are not always repeated. Values belong to the compound of their own block, whether it stands above or below them.

Assays:
[1] = Plasma pharmacokinetics in mice; format: in vivo, CD-1 mice; details: male, CD-1, mouse, ip, 10 mg/kg
SK-OV-3 xenograft = assay: SK-OV-3 tumour xenograft efficacy and toxicity; format: in vivo, Rag1−/− or NIH-III mice; details: QD×21, BEZ-235 15 mg/kg, A66 100 mg/kg
In short: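 SPF Rag1−/− or NIH-III mice, 5×10^6 SK-OV-3 cells s.c. in PBS; dosing began at about 7 mm tumours. I.p., 10 ml/kg. Test compound (20% hydroxypropyl-β-cyclodextrin): 100 mg/kg QD×21 or 75 mg/kg BID×16, injections ≥~8 h apart. Reference inhibitor (10% ethanol): 15 mg/kg QD×21. Vehicle controls; 7–8 mice/group. Caliper volume (L×w²)×π/6; daily body weight; final-day TGI; ANOVA-Bonferroni.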

HCT-116 xenograft = assay: HCT-116 tumour xenograft efficacy and toxicity; format: in vivo, Rag1−/− or NIH-III mice; details: QD×7, BEZ-235 10 mg/kg, A66 100 mg/kg
In short: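 HCT-116 xenografts from 5×10^6 cells s.c. in PBS, in SPF Rag1−/− or NIH-III mice. Once-daily i.p. dosing for 7 days from tumours of about 7 mm. Test compound in 20% hydroxypropyl-β-cyclodextrin; reference inhibitor at 10 mg/kg in 10% ethanol; vehicle controls. Caliper volumes by (L×w²)×π/6; daily weights; euthanasia if weight loss exceeded 20%.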

U87MG xenograft = assay: U87MG tumour xenograft efficacy and toxicity; format: in vivo, Rag1−/− or NIH-III mice; details: QD×14, BEZ-235 15 mg/kg, A66 100 mg/kg
In short: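 U87MG cells (5×10^6, s.c. in PBS) in SPF Rag1−/− or NIH-III mice; treatment started at tumours of about 7 mm. Daily i.p. dosing for 14 days (10 ml/kg, free base). Test compound in 20% hydroxypropyl-β-cyclodextrin; reference inhibitor in 10% ethanol; controls given vehicle. Caliper volume (L×w²)×π/6; daily body weight and toxicity checks; mice killed at >20% weight loss.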

[2] = test system: panel of 110 protein kinases; assay: Protein kinase profiling, panel of 110 protein kinases; format: biochemical; details: 10 μM, Supplementary Figure S1
[3] = test system: phosphorylation of Akt/PKB (Ser473, Thr308); assay: Insulin-stimulated activation of Akt/PKB in cell lines, Western blotting; format: cell-based; details: for inhibition of insulin-stimulated phosphorylation of Akt/PKB Ser473 and Thr308: cell lines that lack the H1047R mutation, drug 15 min, then 500 nM insulin 5 min; for inhibition of insulin-stimulated activation of Akt/PKB: MCF7 cells
In short: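 Cells serum-starved overnight, then exposed to test compound or DMSO vehicle for 15 min and stimulated with 500 nM insulin for 5 min. Lysates separated by SDS/PAGE, 20 μg protein per lane except T47D, SK-OV-3 and MCF7, and Western blotted for Akt/PKB phosphorylation.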

p110γ = p110γ (Homo sapiens, UniProt P48736); assay: PI3K; format: biochemical; details: read-out: IC50 against p110γ; HTRF assay
p110α = p110α (Homo sapiens, UniProt P42336); assay: PI3K; format: biochemical; details: read-out: IC50 against p110α; HTRF assay
p110α E545K = p110α E545K (Homo sapiens, UniProt P42336, E545K); assay: PI3K; format: biochemical; details: read-out: IC50 against p110α E545K; HTRF assay
p110α H1047R = p110α H1047R (Homo sapiens, UniProt P42336, H1047R); assay: PI3K; format: biochemical; details: read-out: IC50 against p110α H1047R; HTRF assay
p110δ = p110δ (Homo sapiens, UniProt O00329); assay: PI3K; format: biochemical; details: read-out: IC50 against p110δ; HTRF assay
[4] = test system: Akt/PKB activation in PTEN-deficient cell lines; details: cited from earlier work

Chain of p110γ (P48736 whole entry): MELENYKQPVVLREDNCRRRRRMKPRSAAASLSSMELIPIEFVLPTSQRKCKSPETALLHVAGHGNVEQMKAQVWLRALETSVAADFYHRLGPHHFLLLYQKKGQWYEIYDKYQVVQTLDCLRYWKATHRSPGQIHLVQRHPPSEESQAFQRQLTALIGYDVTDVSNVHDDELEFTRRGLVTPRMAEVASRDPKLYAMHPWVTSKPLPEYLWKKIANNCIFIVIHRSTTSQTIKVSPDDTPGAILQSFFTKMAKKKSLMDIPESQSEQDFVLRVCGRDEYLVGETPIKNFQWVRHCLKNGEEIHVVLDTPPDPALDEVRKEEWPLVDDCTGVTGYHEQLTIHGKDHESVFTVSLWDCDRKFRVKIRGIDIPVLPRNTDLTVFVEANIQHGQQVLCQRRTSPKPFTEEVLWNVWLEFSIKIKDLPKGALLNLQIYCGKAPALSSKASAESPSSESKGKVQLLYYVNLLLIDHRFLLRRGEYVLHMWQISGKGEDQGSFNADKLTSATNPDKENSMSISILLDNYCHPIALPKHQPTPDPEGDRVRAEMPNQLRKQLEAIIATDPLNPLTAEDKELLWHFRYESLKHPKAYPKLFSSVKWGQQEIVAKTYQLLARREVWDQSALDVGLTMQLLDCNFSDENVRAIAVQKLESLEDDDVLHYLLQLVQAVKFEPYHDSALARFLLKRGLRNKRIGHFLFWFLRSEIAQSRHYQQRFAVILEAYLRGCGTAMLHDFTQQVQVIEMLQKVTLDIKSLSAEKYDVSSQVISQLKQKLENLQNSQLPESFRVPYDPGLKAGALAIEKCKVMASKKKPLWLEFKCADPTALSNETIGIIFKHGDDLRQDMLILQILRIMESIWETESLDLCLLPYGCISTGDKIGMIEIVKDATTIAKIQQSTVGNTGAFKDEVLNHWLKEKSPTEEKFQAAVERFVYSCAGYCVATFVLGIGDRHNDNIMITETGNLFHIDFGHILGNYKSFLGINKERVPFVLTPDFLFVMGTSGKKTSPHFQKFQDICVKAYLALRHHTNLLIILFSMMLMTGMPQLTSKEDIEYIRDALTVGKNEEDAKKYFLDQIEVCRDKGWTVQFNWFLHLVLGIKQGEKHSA
Chain of p110α H1047R (P42336 whole entry H1047R): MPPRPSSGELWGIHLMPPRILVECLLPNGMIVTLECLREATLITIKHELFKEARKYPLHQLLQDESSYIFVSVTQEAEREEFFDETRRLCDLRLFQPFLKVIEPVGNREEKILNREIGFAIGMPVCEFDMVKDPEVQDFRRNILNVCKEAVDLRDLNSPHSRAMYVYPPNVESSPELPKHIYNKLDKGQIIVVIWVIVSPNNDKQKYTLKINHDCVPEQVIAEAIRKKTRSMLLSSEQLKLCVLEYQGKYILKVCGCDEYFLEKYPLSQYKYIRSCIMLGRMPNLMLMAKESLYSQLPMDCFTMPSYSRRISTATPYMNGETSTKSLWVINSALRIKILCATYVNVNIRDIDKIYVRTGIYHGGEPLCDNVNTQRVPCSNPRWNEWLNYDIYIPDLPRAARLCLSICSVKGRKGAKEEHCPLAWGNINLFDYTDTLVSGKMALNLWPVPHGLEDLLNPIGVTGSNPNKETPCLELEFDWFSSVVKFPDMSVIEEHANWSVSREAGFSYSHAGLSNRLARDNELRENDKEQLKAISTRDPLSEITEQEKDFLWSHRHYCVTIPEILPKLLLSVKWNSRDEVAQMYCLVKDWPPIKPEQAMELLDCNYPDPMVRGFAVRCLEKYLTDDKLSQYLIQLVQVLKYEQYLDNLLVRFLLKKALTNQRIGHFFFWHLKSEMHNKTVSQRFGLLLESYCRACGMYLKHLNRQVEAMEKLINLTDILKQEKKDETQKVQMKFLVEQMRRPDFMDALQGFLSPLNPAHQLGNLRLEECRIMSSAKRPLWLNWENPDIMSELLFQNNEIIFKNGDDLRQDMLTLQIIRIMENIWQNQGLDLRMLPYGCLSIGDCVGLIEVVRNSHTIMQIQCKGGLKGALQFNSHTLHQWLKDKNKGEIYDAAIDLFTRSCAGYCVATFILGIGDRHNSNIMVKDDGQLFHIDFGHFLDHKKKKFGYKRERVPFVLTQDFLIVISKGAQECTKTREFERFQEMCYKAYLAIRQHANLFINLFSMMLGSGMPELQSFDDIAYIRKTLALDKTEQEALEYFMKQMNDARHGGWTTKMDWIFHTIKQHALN
Chain of p110α H1047R (P27986 whole entry partner): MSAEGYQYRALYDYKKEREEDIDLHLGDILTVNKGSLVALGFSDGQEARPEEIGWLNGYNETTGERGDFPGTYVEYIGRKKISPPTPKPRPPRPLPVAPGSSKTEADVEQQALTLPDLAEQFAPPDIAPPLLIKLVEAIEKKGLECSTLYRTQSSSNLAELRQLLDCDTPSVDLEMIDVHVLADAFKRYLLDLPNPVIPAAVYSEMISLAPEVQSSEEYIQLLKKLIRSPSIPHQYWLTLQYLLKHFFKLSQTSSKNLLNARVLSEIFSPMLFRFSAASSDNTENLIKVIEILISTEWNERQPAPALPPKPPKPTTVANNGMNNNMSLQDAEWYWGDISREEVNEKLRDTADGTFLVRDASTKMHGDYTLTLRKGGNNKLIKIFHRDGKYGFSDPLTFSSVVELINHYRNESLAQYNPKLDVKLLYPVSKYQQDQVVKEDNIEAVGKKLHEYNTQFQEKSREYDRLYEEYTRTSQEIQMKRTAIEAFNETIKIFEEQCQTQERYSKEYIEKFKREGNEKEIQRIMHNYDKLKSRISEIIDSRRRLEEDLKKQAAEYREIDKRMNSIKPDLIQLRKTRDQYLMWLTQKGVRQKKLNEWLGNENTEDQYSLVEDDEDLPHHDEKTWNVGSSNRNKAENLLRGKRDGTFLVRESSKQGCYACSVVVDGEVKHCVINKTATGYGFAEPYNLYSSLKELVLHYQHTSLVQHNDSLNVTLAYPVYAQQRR
Chain of p110α (P42336 whole entry): as the sequence (P42336 whole entry H1047R) above, with R1047H counted along it
Chain of p110α (P27986 whole entry partner): as the sequence (P27986 whole entry partner) above
Chain of p110δ (O00329 whole entry): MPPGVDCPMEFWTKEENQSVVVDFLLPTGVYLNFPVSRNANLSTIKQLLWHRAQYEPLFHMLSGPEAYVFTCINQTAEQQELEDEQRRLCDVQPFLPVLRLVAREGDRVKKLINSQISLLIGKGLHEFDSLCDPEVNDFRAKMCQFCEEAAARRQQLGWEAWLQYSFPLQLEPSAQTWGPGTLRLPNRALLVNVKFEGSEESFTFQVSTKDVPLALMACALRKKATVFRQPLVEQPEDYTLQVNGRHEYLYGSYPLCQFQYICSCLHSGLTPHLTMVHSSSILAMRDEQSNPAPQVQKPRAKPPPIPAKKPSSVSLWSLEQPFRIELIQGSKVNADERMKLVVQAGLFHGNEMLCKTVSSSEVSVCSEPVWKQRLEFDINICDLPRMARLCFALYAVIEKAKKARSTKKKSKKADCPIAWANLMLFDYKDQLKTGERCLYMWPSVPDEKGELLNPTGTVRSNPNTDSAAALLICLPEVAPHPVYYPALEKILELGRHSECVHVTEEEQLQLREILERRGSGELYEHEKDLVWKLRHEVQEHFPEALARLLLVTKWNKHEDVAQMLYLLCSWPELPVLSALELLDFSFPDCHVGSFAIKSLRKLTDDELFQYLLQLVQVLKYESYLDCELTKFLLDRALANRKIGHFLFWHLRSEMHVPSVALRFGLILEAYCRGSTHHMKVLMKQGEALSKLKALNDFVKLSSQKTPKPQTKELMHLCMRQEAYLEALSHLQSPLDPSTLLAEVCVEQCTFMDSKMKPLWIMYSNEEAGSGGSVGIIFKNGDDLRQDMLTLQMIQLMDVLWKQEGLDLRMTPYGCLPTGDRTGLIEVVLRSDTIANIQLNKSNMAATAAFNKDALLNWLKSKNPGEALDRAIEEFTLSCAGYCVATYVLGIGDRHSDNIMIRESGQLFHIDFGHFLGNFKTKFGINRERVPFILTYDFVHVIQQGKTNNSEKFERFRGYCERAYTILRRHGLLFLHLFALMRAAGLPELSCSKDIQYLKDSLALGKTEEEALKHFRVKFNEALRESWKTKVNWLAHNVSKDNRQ
Chain of p110δ (P27986 whole entry partner): as the sequence (P27986 whole entry partner) above
Chain of p110α E545K (P42336 whole entry E545K): as the sequence (P42336 whole entry H1047R) above, with E545K, R1047H counted along it
Chain of p110α E545K (P27986 whole entry partner): as the sequence (P27986 whole entry partner) above

SMILES: Cn1c(=O)n(-c2ccc(C(C)(C)C#N)cc2)c2c3cc(-c4cnc5ccccc5c4)ccc3ncc21 [BEZ-235]
- AUC [1]: 7.33 µM·h
- Cmax [1]: 1860 nM
- Tmax [1]: 0.25 h
- half-life [1]: 2.73 h
- body weight loss / tolerability (SK-OV-3 xenograft): moderate body weight loss
- BWL nadir (%) (SK-OV-3 xenograft; intraperitoneal): −9.5±6.6%
- Number of deaths/n (SK-OV-3 xenograft; intraperitoneal): four and 4/7
- BWL nadir (%) (HCT-116 xenograft; HCT-116, intraperitoneal): −5.9±1.8%
- Number of deaths/n (HCT-116 xenograft; HCT-116, intraperitoneal): 0/7
- effect on tumour volume (HCT-116 xenograft; HCT-116 xenograft): had no effect
- effect on tumour volume / growth (U87MG xenograft; U87MG xenograft): significantly reduced
- BWL nadir (%) (U87MG xenograft; U87MG, intraperitoneal): −8.4±5.4%
- Number of deaths/n (U87MG xenograft; U87MG, intraperitoneal): 0/5

SMILES: Cc1ccccc1-n1c(Cn2cnc3c(N)ncnc32)nc2cccc(C)c2c1=O [IC87114]
- inhibitory effects on panel of 110 protein kinases [2]: do not have any major effects
- inhibition of insulin-stimulated phosphorylation of Akt/PKB Ser473 and Thr308 [3]: not inhibited

SMILES: O=c1cc(N2CCOCC2)oc2c(-c3ccccc3)cccc12 [LY294002]
- inhibition of phosphorylation of Akt/PKB Ser473 and Thr308 ([3]; all cell lines tested): sensitive
- inhibition of insulin-stimulated phosphorylation of Akt/PKB Ser473 and Thr308 [3]: effective

- IC50 (p110γ): 33 nM
SMILES: Cc1ccc([N+](=O)[O-])cc1S(=O)(=O)N(C)/N=C/c1cnc2ccc(Br)cn12 [PIK-75]
- inhibitory effects on panel of 110 protein kinases [2]: inhibited a large number of protein kinases
- inhibition of insulin-stimulated activation of Akt/PKB [3]: partial inhibitory effect
- inhibition of insulin-stimulated phosphorylation of Akt/PKB Ser473 and Thr308 [3]: less effective

- IC50 (p110α): > 1000 nM
- IC50 (p110α E545K): > 1000 nM
- IC50 (p110α H1047R): > 1000 nM
- IC50 (p110δ): 130 nM
- IC50 (p110γ): > 1250 nM
- inhibitory effects on panel of 110 protein kinases [2]: do not have any major effects
SMILES: Cc1cc(C(C)Nc2ccccc2)c2nc(N3CCOCC3)cc(=O)n2c1 (stereo not shown) [TGX-221]
- inhibition of insulin-stimulated activation of Akt/PKB [3]: partial inhibitory effect
- inhibition of insulin-stimulated phosphorylation of Akt/PKB Ser473 and Thr308 [3]: not inhibited
- concentration required to induce reduction in Akt/PKB activation [4]: 2 µM

SMILES: COC[C@H]1OC(=O)c2coc3c2[C@@]1(C)C1=C(C3=O)[C@@H]2CCC(=O)[C@@]2(C)C[C@H]1OC(C)=O [wortmannin]
- inhibition of insulin-stimulated phosphorylation of Akt/PKB Ser473 and Thr308 [3]: effective
